ChEMBL document CHEMBL4364265, “Oridonin derivatives as potential anticancer drug candidates triggering apoptosis through mitochondrial pathway in the liver cancer cells” (Eur J Med Chem, 2019)
Activity calls are given as the source filed them. The rule behind the calls is not given here.

How the values were obtained:
[1] = test system: PLC-PRF-5; assay: Induction of apoptosis in human PLC/PRF/5 cells assessed as live cells at 0.5 uM incubated for 24 hrs by annexin V staining based cell counting method (reference value: 88.95%); assay type: functional
[2] = test system: HepG2; assay: Induction of apoptosis in human HepG2 cells assessed as live cells at 1 uM incubated for 24 hrs by annexin V staining based cell counting method (reference value: 87.35%); assay type: functional
[3] = test system: HepG2; assay: Induction of ROS generation in human HepG2 cells by DCFH-DA staining-based flow cytometric analysis; assay type: functional, cell-based
Method in brief: (§1)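 Cells were treated with 0, 0.25, 0.5 or 1 µM compound, stained with 10 µM DCFH-DA for 20 min at 37 °C, washed three times, resuspended in PBS and read by flow cytometry. Data are mean ± SD of three independent experiments.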

[4] = test system: PLC-PRF-5; assay: Induction of mitochondrial membrane potential loss in human PLC/PRF/5 cell incubated for 24 hrs by JC1 staining based fluorescence microscopic method; assay type: functional
Method in brief: (§2)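 Cells seeded in 12-well plates, cultured 12 h, treated 24 h (0, 0.25, 0.5, 1 µM). After a PBS wash, stained with JC-1 in medium for 20 min at 37 °C and washed three times. Red aggregate and green monomer fluorescence were imaged by fluorescence microscopy; the red/green ratio was taken; three independent experiments.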

[5] = test system: HepG2; assay: Inhibition of colony formation in human HepG2 cells at 0.1 to 1 uM incubated for 10 days by crystal violet staining based microscopic method; assay type: functional, cell-based
Method in brief: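 Five hundred cells plated per 30 mm dish and left 12 h. Medium with compound was added (0, 0.1, 0.5, 1 µM) or DMSO as negative control, and cells grew 10 days. Colonies were fixed in methanol 15 min, stained with 0.1% crystal violet 15 min, photographed and counted. Colony size was checked by microscope. Relative colony number is mean ± SD of ≥3 independent experiments.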

[6] = test system: HepG2; assay: Induction of apoptosis in human HepG2 cells assessed as down regulation of Bcl2 protein expression level incubated for 24 hrs by Western blot analysis; assay type: functional, cell-based
Method in brief: (§3)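 Cells were treated 24 h in DMEM with 0, 0.25, 0.5, 1.0 or 1.25 µM compound. Adherent and floating cells were lysed in RIPA on ice and protein measured by BCA. Equal protein was run on 7.5–12.5% SDS-PAGE and transferred to PVDF. Membranes were blocked in 5% milk/PBST, incubated with primary antibody overnight at 4 °C, and detected by ECL.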

[7] = test system: HepG2; assay: Induction of cell cycle arrest in human HepG2 cells assessed as accumulation at G1 phase at 0.5 uM incubated for 24 hrs by PI staining based flow cytometric analysis (reference value: 37.06%); assay type: functional
[8] = test system: HepG2; assay: Induction of mitochondrial membrane potential loss in human HepG2 cell incubated for 24 hrs by JC1 staining based fluorescence microscopic method; assay type: functional; method in brief: as §2
[9] = test system: HepG2; assay: Induction of apoptosis in human HepG2 cells assessed as necrotic cells at 0.5 uM incubated for 24 hrs by annexin V staining based cell counting method (reference value: 3.40%); assay type: functional
[10] = test system: RPMI-8226; assay: Antiproliferative activity against human RPMI8226 cells incubated for 72 hrs by CCK8 cells; assay type: functional, cell-based; conditions: RPMI-8226, 72 h
Method in brief: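 CCK-8 proliferation assay. 10,000 cells per well were preincubated 24 h at 37 °C with 5% CO2, then given compound dissolved in DMSO and incubated 72 h. CCK-8 was added for 4 h and absorbance read at 450 nm. IC50 was taken from dose-response curves as mean ± SEM of at least three independent experiments, with paclitaxel as positive control. HepG2 and L-O2 were grown in DMEM/10% FBS; A549 and RPMI-8226 in RPMI 1640/10% FBS.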

[11] = test system: PLC-PRF-5; assay: Induction of cell cycle arrest in human PLC/PRF/5 cells assessed as accumulation at S phase at 1 uM incubated for 24 hrs by PI staining based flow cytometric analysis (reference value: 42.03%); assay type: functional
[12] = test system: PLC-PRF-5; assay: Induction of cell cycle arrest in human PLC/PRF/5 cells assessed as accumulation at S phase at 0.5 uM incubated for 24 hrs by PI staining based flow cytometric analysis (reference value: 42.03%); assay type: functional
[13] = test system: PLC-PRF-5; assay: Induction of apoptosis in human PLC/PRF/5 cells assessed as upregulation of Bax protein expression level incubated for 24 hrs by Western blot analysis; assay type: functional, cell-based; method in brief: as §3
[14] = test system: PLC-PRF-5; assay: Induction of ROS generation in human PLC/PRF/5 cells at 1 uM by DCFH-DA staining-based flow cytometric analysis relative to control; assay type: functional; method in brief: as §1
[15] = test system: PLC-PRF-5; assay: Induction of apoptosis in human PLC/PRF/5 cells assessed as live cells at 1 uM incubated for 24 hrs by annexin V staining based cell counting method (reference value: 88.95%); assay type: functional
[16] = test system: PLC-PRF-5; assay: Induction of apoptosis in human PLC/PRF/5 cells assessed as upregulation of cleaved PARP protein expression level incubated for 24 hrs by Western blot analysis; assay type: functional, cell-based; method in brief: as §3
[17] = Selectivity index, ratio of IC50 for human LO2 cells to IC50 for human PLC/PRF/5 cells
Method in brief: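 L-O2 and PLC/PRF/5 cells were grown in DMEM with 10% FBS at 37 °C and 5% CO₂. For CCK-8 proliferation, 10,000 cells per well were pre-incubated 24 h, then exposed to compound in DMSO for 72 h. CCK-8 was added for 4 h and A450 read. IC50 came from dose–response curves; SI is IC50(L-O2)/IC50(PLC/PRF/5).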

[18] = test system: PLC-PRF-5; assay: Induction of apoptosis in human PLC/PRF/5 cells assessed as late apoptotic cells at 0.25 uM incubated for 24 hrs by annexin V staining based cell counting method (reference value: 4.81%); assay type: functional
[19] = test system: PLC-PRF-5; assay: Induction of apoptosis in human PLC/PRF/5 cells assessed as early apoptotic cells at 1 uM incubated for 24 hrs by annexin V staining based cell counting method (reference value: 5.65%); assay type: functional
[20] = test system: PLC-PRF-5; assay: Induction of cell cycle arrest in human PLC/PRF/5 cells assessed as accumulation at G1 phase at 0.5 uM incubated for 24 hrs by PI staining based flow cytometric analysis (reference value: 34.78%); assay type: functional
[21] = test system: HepG2; assay: Induction of cell cycle arrest in human HepG2 cells assessed as accumulation at G2 phase at 1 uM incubated for 24 hrs by PI staining based flow cytometric analysis (reference value: 25.55%); assay type: functional
[22] = test system: HepG2; assay: Induction of apoptosis in human HepG2 cells assessed as upregulation of cleaved caspase 3 protein expression level incubated for 24 hrs by Western blot analysis; assay type: functional, cell-based; method in brief: as §3
[23] = test system: PLC-PRF-5; assay: Induction of apoptosis in human PLC/PRF/5 cells assessed as live cells at 0.25 uM incubated for 24 hrs by annexin V staining based cell counting method (reference value: 88.95%); assay type: functional
[24] = test system: HepG2; assay: Induction of apoptosis in human HepG2 cells assessed as increase in cytochrome c protein expression level at 0.25 to 1.25 uM incubated for 24 hrs by Western blot analysis; assay type: functional, cell-based; method in brief: as §3
[25] = test system: PLC-PRF-5; assay: Induction of apoptosis in human PLC/PRF/5 cells assessed as late apoptotic cells at 0.5 uM incubated for 24 hrs by annexin V staining based cell counting method (reference value: 4.81%); assay type: functional
[26] = test system: PLC-PRF-5; assay: Induction of apoptosis in human PLC/PRF/5 cells assessed as increase in cytochrome c protein expression level at 0.25 to 1.25 uM incubated for 24 hrs by Western blot analysis; assay type: functional, cell-based; method in brief: as §3

IC50 [10]: 8.56 µM
Compound: C=C1C(=O)[C@]23[C@H](OC(=O)/C=C/c4ccc(OC)cc4)[C@H]1CC[C@H]2[C@@]12CO[C@]3(O)[C@@H](O)[C@@H]1C(C)(C)CC[C@@H]2O
Activity [1]: 64.3% | Activity [2]: 53.4% | Activity [3]: Dose-dependent effect | Activity [4]: Dose-dependent effect | inhibition [5]: Active | Activity [6]: Dose-dependent effect | Activity [7]: 39.07% | Activity [8]: Dose-dependent effect | Activity [9]: 5.75% | Activity [11]: 43.13% | Activity [12]: 39.83% | Activity [13]: Dose-dependent effect | fold change (FC) [14]: 3 | Activity [15]: 33.5% | Activity [16]: Dose-dependent effect | Ratio IC50 [17]: 1.8 | Activity [18]: 9.14% | Activity [19]: 29.39% | Activity [20]: 43.49% | Activity [21]: 22.67% | Activity [22]: Dose-dependent effect | Activity [23]: 80.53% | Activity [24]: Active | Activity [25]: 18.84% | Activity [26]: Active
